HNF4A DNA FP: change in binding of human HNF4 alpha to DNA; HNF4a-FITC DNA binding, fluorescence polarization, 1 h; P41235; activity change, % at 10 µM; hit rate 0.3% among 360,000; in the data active = activity change above about 30%, passing the limit was not always enough
LANA-H2B inh: blocks KSHV LANA binding to histone H2A/H2B; cell-free LANA-H2A/H2B peptide, fluorescence polarization; inhibition, % (no concentration beside the values); hit rate 0.6% among 320,000; in the data active = inhibition mostly above about 10%, no sharp cut-off; inactive = mostly below about 6.7%
ZTA counter: ZTA (EBV) inhibition in EBNA-1 counter-screen; P03206; ZTA-DNA binding, fluorescence polarization; inhibition, % at 11 µM; hit rate 0.15% among 320,000; in the data active = inhibition above about 33%
Target sequence (P03206 whole entry, looked up): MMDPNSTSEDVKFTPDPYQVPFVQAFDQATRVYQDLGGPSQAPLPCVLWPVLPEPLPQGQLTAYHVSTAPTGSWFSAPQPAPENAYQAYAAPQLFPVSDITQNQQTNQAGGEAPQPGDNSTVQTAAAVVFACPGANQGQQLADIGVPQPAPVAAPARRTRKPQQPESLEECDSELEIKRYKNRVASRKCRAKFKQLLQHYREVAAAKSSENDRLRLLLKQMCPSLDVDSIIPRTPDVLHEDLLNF
CSN inh: blocks human CSN-mediated cullin deneddylation | inhibition, % at 12.5 µM | AID 651999 | hit rate 0.38% among 360,000 | Q92905 | Purified CSN, SCF-Nedd8-OG deneddylation, fluorescence polarization;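 active = pattern-corrected inhibition above about 35%, with an unprinted fluorescence ratio check between 0.5 and 1.5, limit read from the data, passing the limit was not always enough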;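 also: 0% = enzyme with substrate and 100% = substrate without enzyme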
Target sequence (Q92905 whole entry, looked up, one chain of several): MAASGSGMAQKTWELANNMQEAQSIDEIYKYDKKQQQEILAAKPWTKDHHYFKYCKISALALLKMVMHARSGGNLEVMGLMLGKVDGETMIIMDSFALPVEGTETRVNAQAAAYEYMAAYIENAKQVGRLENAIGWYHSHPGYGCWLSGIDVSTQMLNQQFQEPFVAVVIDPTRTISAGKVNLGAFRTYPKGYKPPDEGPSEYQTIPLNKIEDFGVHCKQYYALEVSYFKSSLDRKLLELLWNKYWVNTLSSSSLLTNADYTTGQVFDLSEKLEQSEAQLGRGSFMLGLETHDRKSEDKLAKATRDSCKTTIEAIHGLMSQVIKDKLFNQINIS
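Schedule: reaction 90 min, room temperature / Assay system: HEK293T-derived human Csn5 enzyme / Input: Csn5 at 0.24 nM final / Measure: inhibition of Csn5 cleavage, % / Control set: substrate-only high control, full reaction low control / Technique: fluorescence polarization of the substrate / Buffer or medium: Tris/NaCl/DTT buffer, pH 7.5 / Reagent: SCFSkp2-Nedd8OG substrate at 10 nM final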
EBNA-1 inhibitor: blocks EBNA-1 binding to DNA; EBNA-1 DNA binding, fluorescence polarization; inhibition, % at 14.8 µM; hit rate 0.34% among 300,000; AID 1950; in the data active = inhibition above about 28%
A1 inh: inhibitors of the anti-apoptotic protein A1, read as caspase activation; MEF A1-2A-BIM cells, Caspase-Glo 3/7 luminescence, 3 h; percent of clofoctol response, vehicle zero; caspase activation, % (concentration not given with the values); hit rate 0.066% among 330,000;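 active = over half of replicate activation scores above 10%, or exactly half above 10 with the replicate mean above 10; inconclusive = replicate mean below 10 yet half the replicates above 10; inactive = over half of replicates below 10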
* marks the source's active call; other numbers are inactive results; ? = inconclusive; · = no result shown; + = active, no number; ! = not active in a repeat. Only some compounds are listed: those with a hit (about 1.5% of all), similar ones and a draw of the others.

SMILES	HNF4A DNA FP	LANA-H2B inh	ZTA counter	CSN inh	EBNA-1 inhibitor	A1 inh
CC1CCCCC1NC(=O)C1CCN(S(=O)(=O)N2CCOCC2)CC1 (stereo not drawn)	3.0	25.9*	-9.3	0.4	3.0	0.0
CCOc1ccccc1NC(=O)Nc1cccc(S(N)(=O)=O)c1	4.0	1.4	-5.0	-0.3	-9.4	1.1
COc1cc(CNc2ccc(N3CCCC3)cc2)ccc1OCc1ccccc1F	3.3	5.1	79.2*	-5.6	65.1*	-7.5
Cn1c([N+](=O)[O-])cnc1N1CCN(c2nncs2)C1=O	1.3	8.6	-13.1	1.3	-9.7	0.7
O=c1c2c(-c3ccco3)csc2nc(SCc2cn3cccnc3n2)n1-c1ccccc1	-7.3	3.5	11.9	46.3*	-0.4	0.4
Cc1ccsc1C1CC(=O)OC2=C1C(=O)CC(C)(C)C2 (stereo not drawn)	·	5.6	0.9	·	-8.2	-1.4
CCc1[nH]nc(C(=O)N/N=C/c2ccncc2)c1C	-1.3	-3.3	-9.4	1.1	8.1	-0.4
O=C(COC(=O)CNC(=O)c1ccc(Cl)c([N+](=O)[O-])c1)NC(=O)CN1CCCC1=O	-1.4	1.9	11.5	-5.8	1.2	-0.6
O=C(NCCNC(=O)c1ccc(-c2cc(Cl)ccc2Cl)o1)c1cnccn1	0.3	·	·	4.6	·	·
CN1CCN(C(=O)CN(C)S(=O)(=O)c2ccc3ccccc3c2)CC1	-4.8	6.2	-5.1	-9.8	-5.3	0.6
COc1ccc(Cc2nnc(SCC(=O)N3CCCCC3)o2)cc1	1.4	2.6	-6.1	-0.2	-2.0	-0.7
Cc1ccc(Cn2ccc(NC(=O)c3cc(-c4ccc5c(c4)OCO5)on3)n2)cc1	-2.3	·	·	112.2*	·	·
Cc1ccc2c(c1)N(Cc1cccc(C#N)c1)C=NS2(=O)=O	-1.8	-7.3	-1.7	99.7*	12.6	0.3
Cc1[nH]c2ccc(C(=O)O)cc2c1C	6.4	-5.4	-4.9	-1.2	13.0	0.8
O=C(CN1C(=O)c2cccnc2Oc2ccc(Cl)cc21)NCCCc1ccccc1	3.0	-0.9	5.6	-1.9	0.4	-0.4
CCc1ccc(N2C(=O)CN(Cc3cccs3)C2=S)cc1	4.3	+	6.6	-0.5	2.9	-1.0
O=C(NCC1CCCO1)c1cccc(S(=O)(=O)Nc2ccc(F)cc2)c1 (stereo not drawn)	-2.9	63.0*	-4.1	-3.7	·	0.4
COCCOc1nc2c(c(=O)n(C)c(=O)n2C)n1CCc1ccccc1	-1.9	11.0*	10.2	1.6	-16.5	-0.2
COc1ccc(CCNC(=O)C2CCC(C(C)(C)C)CC2)cc1OC (stereo not drawn)	-2.8	57.8*	-25.6	-0.7	-10.3	0.0
Cc1cccc(N2CCN(C(=O)Cc3ccccc3[N+](=O)[O-])CC2)c1C	-1.1	20.8*	6.8	-3.3	15.4	0.0
O=C(Nc1cc([N+](=O)[O-])ccc1F)C1CC1	-1.2	28.6*	6.8	4.9	3.6	0.6
Cc1c(NC(=O)c2cc(-c3cccs3)on2)c(=O)n(-c2ccccc2)n1C	-4.7	174.6*	-12.5	1.2	-12.6	-0.4
O=C(/C=C\Nc1cccc(F)c1)c1ccc2c(c1)OCO2	0.0	-2.9	9.4	3.1	39.8*	-9.7
COc1cc(/C=C(\C#N)c2nc3ccccc3s2)ccc1OCC(=O)Nc1ccccc1	33.0*	-2.8	13.1	39.7*	11.8	1.0
O=C(CN1C(=O)COc2ccccc21)NCCCN1CCCCC1	-0.1	3.3	-9.7	1.0	-12.6	0.6
SMILES	HNF4A DNA FP	LANA-H2B inh	ZTA counter	CSN inh	EBNA-1 inhibitor	A1 inh
Cc1ccc(C(=O)NCC(c2ccc(F)cc2)N2CCOCC2)cc1 (stereo not drawn)	77.2*	4.2	4.4	0.0	-7.3	0.0
CC(C)(C)OC(=O)NCCc1nnc(SCc2ccccc2Cl)o1	-3.5	0.5	6.5	4.5	0.2	0.5
CC(=O)Oc1cc(C(=O)OCC(=O)NC23CC4CC(CC(C4)C2)C3)cc(OC(C)=O)c1OC(C)=O	-16.4	·	·	41.2*	·	·
CN(C)c1ccc(/C=C(\C#N)C(=O)c2ccccc2)cc1	77.0*	2.7	-10.1	76.9	-0.5	-0.3
O=C(CCNC(=O)OCc1ccccc1)NC1CCCCC1	-0.4	3.6	4.3	-1.1	6.2	-0.1
CCn1c(SCC(=O)NC2CCCCC2)nnc1-c1ccccc1F	-2.2	-2.2	12.9	1.3	-0.9	0.2
COc1ccc(N=C2NC(=O)/C(=C\C=C\c3ccccc3)S2)cc1	-4.1	2.6	3.1	-1.9	-1.1	-0.3
CC[C@]12c3[nH]c4ccccc4c3CCN1C(=O)C(CC(=O)NCCCN(C)C)C[C@@H]2C(=O)N1CCN(C(=O)c2ccco2)CC1 (stereo partly drawn)	-2.2	-329.8	·	1.4	·	-0.1
O=C(Cc1coc2cc(O)ccc12)NNC(=O)c1ccc(Br)s1	1.5	-0.6	·	-0.8	·	1.3
O=S(=O)(c1cnc[nH]1)N1CCN(c2ccc(F)cc2)CC1	-0.3	110.8*	-10.8	2.7	-6.2	-0.1
COc1ccc(N2CC(C(=O)N(C)CC(=O)Nc3ccc(Cl)c(C(F)(F)F)c3)CC2=O)c(OC)c1 (stereo not drawn)	-0.6	-1.0	-16.9	5.3	-4.0	0.1
CN(C)c1ccc(/C=C/c2nc3ccccc3c(=O)[nH]2)cc1	67.4*	-5.0	11.6	5.3	-0.2	-8.9
CCOc1cc(/C=C2/SC(=S)N(CC3CCCO3)C2=O)ccc1O (stereo not drawn)	42.0*	1.5	-0.2	11.5	-17.2	-0.4
O=C1C=C(c2ccc(C(=O)O)c(Cl)c2)C[C@@H](c2ccc3c(c2)OCO3)C1	3.8	4.9	·	-0.3	·	1.5
O=C(O)c1cccc(-n2cccc2/C=C2/NC(=O)N(c3cccc(Cl)c3)C2=O)c1	-26.8	3.3	-5.4	35.1*	-7.8	0.1
CC(C)(C)C(=O)Nc1ccc(F)cc1[N+](=O)[O-]	3.2	11.8*	-6.8	-0.8	1.7	0.1
CCOc1cc(-c2cc(-c3ccccc3)nc(N)c2C#N)ccc1O	28.4*	2.4	-2.5	1.4	2.3	0.8
COc1ccc(-n2c(=O)[nH]c3cc(C(=O)NCCc4ccccc4)ccc3c2=O)cc1OC	1.9	-3.0	-7.7	0.8	3.4	0.4
CCCc1c(C)[nH]c2ccc(C(=O)O)cc2c1=S	-68.2	·	·	48.5*	·	·
CN(c1ccccc1)S(=O)(=O)c1cccc(NC(=O)CCNC(=O)c2ccccc2)c1	-1.9	3.8	1.6	-0.6	·	1.4
COc1ccccc1N1CCN(CC(O)COc2cccc3ccccc23)CC1 (stereo not drawn)	-2.3	23.5*!	6.0	-5.3	-0.5	0.9
CC1(C)Cc2c(cnn2-c2ccc(F)cc2)C(NC(=O)Cn2cncn2)C1 (stereo not drawn)	1.4	50.8*	-12.7	-3.9	3.0	0.7
CC(C)(C)CC(=O)Nc1ccc(Nc2ccccc2)cc1	-3.1	10.9	-1.3	-1.2	-2.2	1.5
COc1ccc(C(=O)Nc2nnc(SCC(=O)NCc3ccco3)s2)cc1OC	-2.2	-0.9	3.5	2.2	-0.2	-0.5

Compound activity deposited in PubChem BioAssay by several laboratories.
